Experimental data: paper PMC10245936 (bioRxiv, 2023)
Where “and” joins values, the source holds several entries; their conditions need not be identical. Equal entries are not always repeated.

How the values were obtained:
[1] = HIE viability, CellTiter-Glo 2.0 Cell Viability Assay; format: cell-based; conditions: human, J2004 HIE line monolayers
Method in brief: (§1)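 CellTiter-Glo 2.0 read as directed by the manufacturer on 5-day-differentiated monolayers. Triplicate wells were given vehicle or compound in virus-free incubation medium for 24 h. CC50 from nonlinear regression of percent viability, with the bottom fixed at 0.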

GII.4 Sydney [P31] virus = conditions: adult jejunal HIE line plated as monolayers; cited from earlier work
GII.17[P13] HuNoV = assay: HuNoV replication; format: cell-based, human norovirus
Method in brief: (§2)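 Differentiated monolayers (24 h INTp, then 5 days INTd) received 100 TCID50 (TCID50 per genotype and HIE line by Reed-Muench) with compound in CMGF- plus 500 μM GCDCA for 1–2 h at 37°C. Cells were washed 3 times, then kept in compound-containing INTd with GCDCA for 24 h. Five ascending concentrations; vehicle 1% DMSO or 2% H2O final. Genome equivalents by RT-qPCR against a standard curve. Triplicate wells, duplicate qPCR. Dunnett versus vehicle; EC50/EC90 by nonlinear regression (top fixed at 100); SI = CC50/EC50.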

HuNoV [2] = conditions: chronically infected HuNoV patients; cited from earlier work
5 HuNoV strains = assay: Antiviral pipeline, summary over all HuNoV strains and HIE lines tested; format: cell-based; conditions: Norovirus, in Homo sapiens
Method in brief: as §2

HuNoV [3] = conditions: HuNoV-infected, otherwise healthy patients, versus placebo; cited from earlier work
J2 HIE line = assay: HIE viability, CellTiter-Glo 2.0 Cell Viability Assay; format: cell-based, human; conditions: J2 HIEs, 24 h
GI.1[P1] HuNoV = assay: HuNoV replication; format: cell-based, human norovirus; conditions: for EC90: 100 TCID50
Method in brief: as §2

J2 HIEs = assay: Preliminary dose-range cytotoxicity assessment; format: cell-based, human; conditions: for monolayer integrity and propidium iodide staining: 24 h
[4] = HIE viability, CellTiter-Glo 2.0 Cell Viability Assay; format: cell-based; conditions: human, IL2004 HIE line monolayers
Method in brief: as §1

[5] = as above; format: cell-based; conditions: human, D2004 HIE line monolayers
Method in brief: as §1

J4FUT2 HIE line = assay: HIE viability, CellTiter-Glo 2.0 Cell Viability Assay; format: cell-based, human; conditions: J4FUT2 HIEs, 24 h
GII.3[P21] HuNoV = assay: HuNoV replication; format: cell-based, human norovirus
Method in brief: as §2

GII.4 Sydney [P31] HuNoV = assay: HuNoV replication; format: cell-based, human norovirus; conditions: for SI: CC50 over EC50, J2 HIE line
Method in brief: as §2

GII.4 Sydney [P16] HuNoV = assay: HuNoV replication; format: cell-based, human norovirus; conditions: for SI: CC50 over EC50; for EC50 / EC90: 100 TCID50, 24 h
Method in brief: as §2

[6] = tested on: 3 different GII.4 HuNoV isolates; conditions: fetal ileum-derived 3D HIEs; non-cytotoxic concentration; cited from earlier work
[7] = tested on: adult jejunal HIE line (J2) monolayers; conditions: cited from earlier work
HuNoV [8] = conditions: 31 randomized patients, compared to placebo; ref NCT03395405; cited from earlier work
[9] = tested on: GI.1-based HuNoV replicon; conditions: Huh7 liver cells; cited from earlier work
[10] = standard adult NTZ dose, one 500 mg tablet by mouth twice daily; cited from earlier work
HuNoV [11] = conditions: HIE monolayers; cited from earlier work
[12] = CC50 over EC50, J4FUT2 HIE line
[13] = Norovirus, in Homo sapiens, 24 h
[14] = J4FUT2 HIEs, at 40 and 80 μM, 24 h
[15] = Norovirus, in Homo sapiens, 24 h, read-out: inhibition of replication
[16] = Norovirus, in Homo sapiens, D2004 (duodenal) HIE line
[17] = Norovirus, in Homo sapiens, IL2004 (ileal) HIE line
[18] = Norovirus, in Homo sapiens, J2 HIE line
[19] = Norovirus, in Homo sapiens, J2004 (jejunal) HIE line

Which CC50 at 24 h [1] does the source give for CC(=O)Oc1ccccc1C(=O)Nc1ncc([N+](=O)[O-])s1 [NTZ, nitazoxanide] here?
The CC50 at 24 h was 63.1 µM.

And the “inhibitory activity on replication” value (GII.4 Sydney [P31] virus)?
Its value is “no inhibitory activity”.

What about the SI (GII.17[P13] HuNoV; [12]) of the same molecule?
Its SI is 1.9.

And the reduction in replication (GII.17[P13] HuNoV; J4FUT2 HIEs, 80 μM, 24 h)?
The reduction in replication was 1.5 log10.

And the EC50 (GII.17[P13] HuNoV; [13])?
Its EC50 is 33.4 µM.

What about the EC90 (GII.17[P13] HuNoV; [13]) of the same molecule?
Its EC90 is over 80 µM.

And the “clinical outcome versus other or no treatments” value (HuNoV [2])?
The value was “no differences were reported”.

And the EC50 (5 HuNoV strains)?
Its EC50 is at least 10 µM.

What about the symptom resolution (HuNoV [3]) of the same molecule?
Its symptom resolution is “symptom resolution significantly faster”.

What about the viability (J2 HIE line; 80 μM) of the same molecule?
Its viability is “reduction in viability”.

What about the SI (GI.1[P1] HuNoV; [12]) of the same molecule?
Its SI is 2.7.

And the EC90 (GI.1[P1] HuNoV; J4FUT2 HIE line, 24 h)?
Its EC90 is 76 µM.

And the inhibition in replication (GI.1[P1] HuNoV; [14])?
Its inhibition in replication is 72.3 – 98.2%.

And the “reduction of genome equivalents” value (GI.1[P1] HuNoV; [14])?
The value was 0.6 – 1.8 log10.

And the EC50 (GI.1[P1] HuNoV; [13])?
The EC50 was 27.4 µM.

What about the EC90 (GI.1[P1] HuNoV; Norovirus, in Homo sapiens, 24 h, J4FUT2 HIE line) of the same molecule?
Its EC90 is 76.3 µM.

What about the “monolayer integrity and propidium iodide staining” value (J2 HIEs; 32 μM) of the same molecule?
The value was “monolayers were intact and had few dead or damaged cells”.

What about the “monolayer integrity and propidium iodide staining” value (J2 HIEs; 100 μM and above) of the same molecule?
Its value is “disassociation of the monolayer”.

And the “cytotoxicity, CellTiter-Glo 2.0” value (J2 HIEs; highest concentrations (≥100 μM) of range 3 to 316 μM)?
The value was “high cytotoxicity and detachment of the monolayer”.

And the CC50 at 24 h [4]?
Its CC50 at 24 h is 57 µM.

And the CC50 at 24 h [5]?
The CC50 at 24 h was 50.9 µM.

What about the cell viability (J4FUT2 HIE line; 80 μM, in tandem with GII.17 assay) of the same molecule?
The cell viability was “significantly reduced cell viability”.

And the cytotoxicity (J4FUT2 HIE line; 40 and 80 μM, in tandem with GII.3 assay)?
Its cytotoxicity is “cytotoxic”.

What about the average viability (J4FUT2 HIE line; in tandem with GI.1 assay) of the same molecule?
The average viability was “steady up to 40 μM but significantly reduced at 80 μM”.

What about the SI (GII.3[P21] HuNoV; [12]) of the same molecule?
The SI was 4.5.

What about the average percent inhibition (GII.3[P21] HuNoV; [14]) of the same molecule?
The average percent inhibition was 79.6 – 98.8%.

What about the EC50 (GII.3[P21] HuNoV; [13]) of the same molecule?
The EC50 was 14.4 µM.

And the EC90 (GII.3[P21] HuNoV; [13])?
Its EC90 is over 80 µM.

And the inhibition at 20 µM (GII.3[P21] HuNoV; Norovirus, in Homo sapiens, 24 h, read-out: average percent inhibition)?
Its inhibition at 20 µM is 39.7 to 55.2%.

And the SI (GII.4 Sydney [P31] HuNoV)?
Its SI is 1.9.

What about the reduction in replication (GII.4 Sydney [P31] HuNoV; J2 HIEs, 40 μM, 24 h) of the same molecule?
Its reduction in replication is 0.67 log10.

And the reduction in replication (GII.4 Sydney [P31] HuNoV; J2 HIEs, 80 μM, 24 h)?
Its reduction in replication is 2.31 log10.

What about the EC50 (GII.4 Sydney [P31] HuNoV; [13]) of the same molecule?
The EC50 was 37.1 µM.

And the EC90 (GII.4 Sydney [P31] HuNoV; [13])?
Its EC90 is 43 µM.

And the inhibition at 40 µM (GII.4 Sydney [P31] HuNoV; [15])?
Its inhibition at 40 µM is 76.7%.

What about the inhibition at 80 µM (GII.4 Sydney [P31] HuNoV; [15]) of the same molecule?
Its inhibition at 80 µM is 99.5%.

What about the “inhibition of replication (significance)” value (GII.4 Sydney [P16] HuNoV; 40 μM, duodenal D2004 HIEs) of the same molecule?
The value was “significantly inhibitory”.

And the “inhibition of replication (significance)” value (GII.4 Sydney [P16] HuNoV; 80 μM, across J2, D2004, J2004, IL2004 HIE lines)?
The value was “significantly inhibitory”.

And the SI (GII.4 Sydney [P16] HuNoV; D2004 HIE line)?
The SI was 1.2.

What about the SI (GII.4 Sydney [P16] HuNoV; IL2004 HIE line) of the same molecule?
The SI was 1.4.

What about the SI (GII.4 Sydney [P16] HuNoV; J2 HIE line) of the same molecule?
Its SI is 4.0.

And the SI (GII.4 Sydney [P16] HuNoV; J2004 HIE line)?
The SI was 1.2.

What about the EC50 (GII.4 Sydney [P16] HuNoV; J2 HIE line) of the same molecule?
Its EC50 is 12.9 µM.

And the EC50 (GII.4 Sydney [P16] HuNoV; [16])?
The EC50 was 42.8 µM.

And the EC90 (GII.4 Sydney [P16] HuNoV; [16])?
The EC90 was over 80 µM.

What about the EC50 (GII.4 Sydney [P16] HuNoV; [17]) of the same molecule?
Its EC50 is 40 µM.

And the EC90 (GII.4 Sydney [P16] HuNoV; [17])?
Its EC90 is 46 µM.

What about the EC50 (GII.4 Sydney [P16] HuNoV; [18]) of the same molecule?
The EC50 was 12 µM.

What about the EC90 (GII.4 Sydney [P16] HuNoV; [18]) of the same molecule?
Its EC90 is over 80 µM.

What about the EC50 (GII.4 Sydney [P16] HuNoV; [19]) of the same molecule?
Its EC50 is 53.9 µM.

What about the EC90 (GII.4 Sydney [P16] HuNoV; [19]) of the same molecule?
Its EC90 is over 80 µM.

What about the SIs (GII.4 Sydney [P16] HuNoV; span over duodenal, jejunal, and ileal lines derived from the same donor) of the same molecule?
Its SIs is 1.2 – 1.4.

What about the “replication of HuNoV isolates” value [6] of the same molecule?
The value was “reduced replication”.

And the “highest dose tested that kept the cell monolayers intact” value ([7]; J2 HIE monolayers)?
Its value is 10 µM.

And the HIE monolayer integrity ([7]; concentrations below 10 µM)?
Its HIE monolayer integrity is “intact”.

What about the “clinical resolution of symptoms” value (HuNoV [8]) of the same molecule?
The value was “did not improve clinical resolution of symptoms”.

What about the fecal viral load (HuNoV [8]) of the same molecule?
The fecal viral load was “no effect”.

What about the “replication of the replicon” value [9] of the same molecule?
The value was “inhibited replication”.

Which results are given for O=C(Nc1ncc([N+](=O)[O-])s1)c1ccccc1O [tizoxanide]?
maximal concentrations of tizoxanide [10]: approximately 10 µg/mL and ~ 38 µM; replication of HuNoV isolates [6]: reduced replication; replication of the replicon [9]: inhibited replication

Which HuNoV replication (HuNoV [11]) does the source give for C[C@@]1(O)[C@H](O)[C@@H](CO)O[C@H]1n1ccc(N)nc1=O [2’CMC, 2’-C-methylcytidine] here?
The HuNoV replication was “inhibit HuNoV replication”.

What about the “cytotoxicity (luciferase-based viability assay)” value (J2 HIE line; any concentration tested (up to 316 μM)) of the same molecule?
The value was “not cytotoxic”.

And the SI (GII.4 Sydney [P31] HuNoV)?
The SI was over 31.6.

And the reduction of replication (GII.4 Sydney [P31] HuNoV; J2 HIEs, between 3 – 316 μM, 24 h)?
The reduction of replication was 0.12 – 2.65 log10.

What about the EC50 (GII.4 Sydney [P31] HuNoV; [13]) of the same molecule?
The EC50 was 10 µM.

What about the EC90 (GII.4 Sydney [P31] HuNoV; [13]) of the same molecule?
Its EC90 is 54 µM.

What about the inhibition at 316 µM (GII.4 Sydney [P31] HuNoV; [15]) of the same molecule?
The inhibition at 316 µM was 23.5 to 100%.
